Publication PMC11333997 (RSC Advances, 2024)

How the values were obtained:
[1] = system: HCT-116 cells; assay: Flow cytometry cell cycle analysis; type: cell-based, human
Summary of the method: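 HCT-116 cells exposed to the test compound for 24 h, with DMSO as control. Cells were stained with propidium iodide, and DNA ploidy was analysed on a FACSCalibur flow cytometer. The percentage of cells in G0–G1, S and G2-M phases was reported.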

[2] = molecular target: VEGFR-2 (Homo sapiens, UniProt P35968); assay: biochemical
[3] = system: WI-38 normal human lung fibroblast cells; assay: MTT cytotoxicity on normal fibroblast cell line; type: cell-based; settings: WI-38, read-out: IC50 WI-38
[4] = system: HEPG-2 hepatocellular carcinoma cells; assay: MTT in vitro anti-tumor screening; type: cell-based; settings: Homo sapiens, HepG2, read-out: IC50 HEPG-2
[5] = molecular target: EGFR (Homo sapiens, UniProt P00533); assay: In vitro EGFR kinase inhibition assay; type: biochemical
[6] = system: HEPG-2, HCT-116 and MCF-7 cell lines; assay: MTT anti-tumor screening, values over the cancer cell line panel; type: cell-based; settings: Homo sapiens, read-out: IC50 range over the cancer cell lines
[7] = system: EGFR/VEGFR-2; assay: EGFR/VEGFR-2 enzyme inhibition, both kinases stated together; type: biochemical; settings: compared with the tested analogues (4)
[8] = system: MCF-7 breast cancer cells; assay: MTT in vitro anti-tumor screening; type: cell-based, human; settings: read-out: IC50 MCF-7, mean of three independent experiments ± SD

EGFR, sequence (P00533 25-1210): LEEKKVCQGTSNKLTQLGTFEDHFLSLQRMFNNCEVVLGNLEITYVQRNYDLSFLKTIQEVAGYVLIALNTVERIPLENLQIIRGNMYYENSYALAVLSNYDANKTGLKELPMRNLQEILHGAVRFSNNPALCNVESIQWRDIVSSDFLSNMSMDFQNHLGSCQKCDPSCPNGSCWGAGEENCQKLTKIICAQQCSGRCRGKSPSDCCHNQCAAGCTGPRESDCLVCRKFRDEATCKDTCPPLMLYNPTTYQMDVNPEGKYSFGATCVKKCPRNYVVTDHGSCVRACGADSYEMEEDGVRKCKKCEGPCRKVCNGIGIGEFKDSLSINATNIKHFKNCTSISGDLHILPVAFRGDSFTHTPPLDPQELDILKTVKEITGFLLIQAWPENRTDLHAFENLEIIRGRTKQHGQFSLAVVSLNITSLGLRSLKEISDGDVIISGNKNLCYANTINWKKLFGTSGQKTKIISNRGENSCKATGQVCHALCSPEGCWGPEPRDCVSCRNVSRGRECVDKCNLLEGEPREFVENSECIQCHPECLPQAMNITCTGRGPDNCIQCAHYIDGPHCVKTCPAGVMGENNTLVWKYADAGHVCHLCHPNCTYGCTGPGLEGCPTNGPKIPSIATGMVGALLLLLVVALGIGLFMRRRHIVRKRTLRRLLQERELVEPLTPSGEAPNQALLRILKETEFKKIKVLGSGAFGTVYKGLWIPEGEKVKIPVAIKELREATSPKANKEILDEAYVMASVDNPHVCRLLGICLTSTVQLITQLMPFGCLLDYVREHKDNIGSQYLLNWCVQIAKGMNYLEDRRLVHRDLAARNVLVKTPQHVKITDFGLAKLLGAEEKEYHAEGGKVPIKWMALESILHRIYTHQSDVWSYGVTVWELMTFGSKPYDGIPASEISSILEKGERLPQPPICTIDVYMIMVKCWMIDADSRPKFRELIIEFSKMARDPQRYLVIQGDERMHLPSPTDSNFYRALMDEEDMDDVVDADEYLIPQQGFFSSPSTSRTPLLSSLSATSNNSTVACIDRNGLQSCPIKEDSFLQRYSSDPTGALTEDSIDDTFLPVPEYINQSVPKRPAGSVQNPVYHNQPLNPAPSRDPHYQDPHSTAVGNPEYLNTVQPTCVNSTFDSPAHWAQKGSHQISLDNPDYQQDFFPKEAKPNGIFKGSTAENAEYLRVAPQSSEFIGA
VEGFR-2, sequence (P35968 20-1356): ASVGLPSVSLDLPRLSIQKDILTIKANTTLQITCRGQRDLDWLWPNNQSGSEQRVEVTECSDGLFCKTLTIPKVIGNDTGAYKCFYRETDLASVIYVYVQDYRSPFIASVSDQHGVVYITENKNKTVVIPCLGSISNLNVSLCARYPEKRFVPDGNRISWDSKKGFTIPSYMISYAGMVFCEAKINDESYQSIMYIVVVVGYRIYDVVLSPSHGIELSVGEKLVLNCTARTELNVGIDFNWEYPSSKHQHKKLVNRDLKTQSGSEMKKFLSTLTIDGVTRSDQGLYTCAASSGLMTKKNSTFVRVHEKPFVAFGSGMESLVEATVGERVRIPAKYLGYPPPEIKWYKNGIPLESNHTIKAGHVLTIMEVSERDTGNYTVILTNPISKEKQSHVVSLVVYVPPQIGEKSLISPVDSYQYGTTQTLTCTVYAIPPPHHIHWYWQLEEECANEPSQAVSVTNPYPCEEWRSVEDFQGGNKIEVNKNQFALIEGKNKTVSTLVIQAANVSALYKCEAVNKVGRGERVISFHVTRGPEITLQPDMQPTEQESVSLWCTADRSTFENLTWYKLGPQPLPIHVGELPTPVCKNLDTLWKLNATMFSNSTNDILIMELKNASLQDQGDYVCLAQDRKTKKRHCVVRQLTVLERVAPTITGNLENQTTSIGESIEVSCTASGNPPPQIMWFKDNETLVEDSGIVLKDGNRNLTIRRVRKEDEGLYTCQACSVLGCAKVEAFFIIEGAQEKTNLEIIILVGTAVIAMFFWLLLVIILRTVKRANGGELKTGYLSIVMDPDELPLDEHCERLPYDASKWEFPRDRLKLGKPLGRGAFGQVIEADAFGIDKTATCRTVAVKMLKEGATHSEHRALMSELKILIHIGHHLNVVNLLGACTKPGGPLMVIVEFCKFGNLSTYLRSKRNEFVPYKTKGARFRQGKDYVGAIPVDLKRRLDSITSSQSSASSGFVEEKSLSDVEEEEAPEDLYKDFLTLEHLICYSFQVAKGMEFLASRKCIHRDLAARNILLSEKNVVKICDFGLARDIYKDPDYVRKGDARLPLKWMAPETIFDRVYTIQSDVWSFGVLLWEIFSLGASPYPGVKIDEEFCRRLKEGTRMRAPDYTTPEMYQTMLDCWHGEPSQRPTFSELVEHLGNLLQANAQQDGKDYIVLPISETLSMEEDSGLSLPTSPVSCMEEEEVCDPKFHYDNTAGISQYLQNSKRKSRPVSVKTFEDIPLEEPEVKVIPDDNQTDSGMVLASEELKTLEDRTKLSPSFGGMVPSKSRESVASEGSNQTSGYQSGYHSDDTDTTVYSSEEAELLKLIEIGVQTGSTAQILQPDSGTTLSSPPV

Row | SMILES | IC50 [4] [µM] | IC50 [3] [µM] | also measured
1 | COc1ccc(-n2c(SCC(=O)NNC(=O)NCc3ccccc3)nc3ccccc3c2=O)cc1 [Compound 27, N-Benzyl-2-(2-((3-(4-methoxyphenyl)-4-oxo-3,4-dihydroquinazolin-2-yl)thio)acetyl)hydrazinecarboxamide] | 87.3 ± 4.6 | > 100 | 
2 | Cc1ccc(NC(=O)NNC(=O)CSc2nc3ccccc3c(=O)n2-c2ccc(C)cc2)cc1 [Compound 7, 2-(2-((4-Oxo-3-(p-tolyl)-3,4-dihydroquinazolin-2-yl)thio)acetyl)-N-(p-tolyl)hydrazinecarboxamide] | 76.4 ± 4.3 | > 100 | 
3 | O=C(CSc1nc2ccccc2c(=O)n1-c1ccc(Cl)cc1)NNC(=O)Nc1ccc(F)cc1 [Compound 13, 2-(2-((3-(4-Chlorophenyl)-4-oxo-3,4-dihydroquinazolin-2-yl)thio)acetyl)-N-(4-fluorophenyl)hydrazinecarboxamide] | 63.5 ± 3.7 | 47.5 ± 2.6 | 
4 | COc1ccc(NC(=O)NNC(=O)CSc2nc3ccccc3c(=O)n2-c2ccc(C)cc2)cc1 [Compound 8, N-(4-Methoxyphenyl)-2-(2-((4-oxo-3-(p-tolyl)-3,4-dihydroquinazolin-2-yl)thio)acetyl)hydrazinecarboxamide] | > 100 | 31.8 ± 2.2 | 
5 | COc1ccc(-n2c(SCC(=O)NNC(=O)Nc3ccc(Cl)cc3)nc3ccccc3c2=O)cc1 [Compound 22, N-(4-Chlorophenyl)-2-(2-((3-(4-methoxyphenyl)-4-oxo-3,4-dihydroquinazolin-2-yl)thio)acetyl)hydrazinecarboxamide] | 37.8 ± 2.1 | 15.5 ± 1.2 | 
6 | COc1ccc(-n2c(SCC(=O)NNC(=O)Nc3c(C)cccc3C)nc3ccccc3c2=O)cc1 [Compound 25, N-(2,6-Dimethylphenyl)-2-(2-((3-(4-methoxyphenyl)-4-oxo-3,4-dihydroquinazolin-2-yl)thio)acetyl)hydrazinecarboxamide] | 83.6 ± 4.5 | 56.4 ± 3.3 | 
7 | O=C(CSc1nc2ccccc2c(=O)n1-c1ccc(Cl)cc1)NNC(=O)Nc1ccc(C(F)(F)F)cc1Cl [Compound 18, N-(2-Chloro-4-(trifluoromethyl)phenyl)-2-(2-((3-(4-chlorophenyl)-4-oxo-3,4-dihydroquinazolin-2-yl)thio)acetyl)hydrazinecarboxamide] | 34.6 ± 2 | 84.4 ± 4.2 | 
8 | Cc1ccc(NC(=O)NNC(=O)CSc2nc3ccccc3c(=O)n2-c2ccc(Cl)cc2)cc1 [Compound 15, 2-(2-((3-(4-Chlorophenyl)-4-oxo-3,4-dihydroquinazolin-2-yl)thio)acetyl)-N-(p-tolyl)hydrazinecarboxamide] | 68.6 ± 3.9 | 43.2 ± 2.5 | 
9 | Cc1ccc(-n2c(SCC(=O)NNC(=O)Nc3ccc(F)cc3)nc3ccccc3c2=O)cc1 [Compound 5, N-(4-Fluorophenyl)-2-(2-((4-oxo-3-(p-tolyl)-3,4-dihydroquinazolin-2-yl)thio)acetyl)hydrazinecarboxamide] | 58.9 ± 3.4 | > 100 | 
10 | COc1ccc(-n2c(SCC(=O)NNC(=O)Nc3ccc(C)cc3)nc3ccccc3c2=O)cc1 [Compound 23, 2-(2-((3-(4-Methoxyphenyl)-4-oxo-3,4-dihydroquinazolin-2-yl)thio)acetyl)-N-(p-tolyl)hydrazinecarboxamide] | 41.3 ± 2.4 | 63.9 ± 3.7 | 
11 | Cc1ccc(-n2c(SCC(=O)NNC(=O)Nc3ccc(C(F)(F)F)cc3Cl)nc3ccccc3c2=O)cc1 [Compound 10, N-(2-Chloro-4-(trifluoromethyl)phenyl)-2-(2-((4-oxo-3-(p-tolyl)-3,4-dihydroquinazolin-2-yl)thio)acetyl)hydrazinecarboxamide] | 49.6 ± 2.7 | 86.9 ± 4.4 | 
12 | COc1ccc(NC(=O)NNC(=O)CSc2nc3ccccc3c(=O)n2-c2ccc(Cl)cc2)cc1 [Compound 16, 2-(2-((3-(4-Chlorophenyl)-4-oxo-3,4-dihydroquinazolin-2-yl)thio)acetyl)-N-(4-methoxyphenyl)hydrazinecarboxamide] | 46.6 ± 2.6 | 17.8 ± 1.3 | 
13 | COc1ccc(NC(=O)NNC(=O)CSc2nc3ccccc3c(=O)n2-c2ccc(OC)cc2)cc1 [Compound 24, N-(4-Methoxyphenyl)-2-(2-((3-(4-methoxyphenyl)-4-oxo-3,4-dihydroquinazolin-2-yl)thio)acetyl)hydrazinecarboxamide] | > 100 | 71.4 ± 3.8 | 
14 | Cc1ccc(-n2c(SCC(=O)NNC(=O)Nc3c(C)cccc3C)nc3ccccc3c2=O)cc1 [Compound 9, N-(2,6-Dimethylphenyl)-2-(2-((4-oxo-3-(p-tolyl)-3,4-dihydroquinazolin-2-yl)thio)acetyl)hydrazinecarboxamide] | 53.1 ± 3 | 62.2 ± 3.5 | 
15 | COc1ccc(-n2c(SCC(=O)NNC(=O)Nc3ccc(C(F)(F)F)cc3Cl)nc3ccccc3c2=O)cc1 [Compound 26, N-(2-Chloro-4-(trifluoromethyl)phenyl)-2-(2-((3-(4-methoxyphenyl)-4-oxo-3,4-dihydroquinazolin-2-yl)thio)acetyl)hydrazinecarboxamide] | 72.8 ± 4 | 30.2 ± 2.1 | 
16 | O=C(CSc1nc2ccccc2c(=O)n1-c1ccc(Cl)cc1)NNC(=O)NCc1ccccc1 [Compound 19, N-Benzyl-2-(2-((3-(4-chlorophenyl)-4-oxo-3,4-dihydroquinazolin-2-yl)thio)acetyl)hydrazinecarboxamide] | 73.5 ± 4.2 | > 100 | 

The next compounds have a lower IC50 [4] than those just listed; values first:

Row | IC50 [4] [µM] | SMILES | IC50 [3] [µM] | also measured
17 | 29.8 ± 1.8 | O=C(CSc1nc2ccccc2c(=O)n1-c1ccc(Cl)cc1)NNC(=O)Nc1ccc(Cl)cc1 [Compound 14, N-(4-Chlorophenyl)-2-(2-((3-(4-chlorophenyl)-4-oxo-3,4-dihydroquinazolin-2-yl)thio)acetyl)hydrazinecarboxamide] | 16.7 ± 1.4 | 
18 | 22.4 ± 1.5 | Cc1cccc(C)c1NC(=O)NNC(=O)CSc1nc2ccccc2c(=O)n1-c1ccc(Cl)cc1 [Compound 17, 2-(2-((3-(4-Chlorophenyl)-4-oxo-3,4-dihydroquinazolin-2-yl)thio)acetyl)-N-(2,6-dimethylphenyl)hydrazinecarboxamide] | 89.4 ± 4.7 | 
19 | 19.5 ± 1.3 | O=C(CSc1nc2ccccc2c(=O)n1-c1ccc(Cl)cc1)NNC(=O)Nc1ccccc1 [Compound 12, 2-(2-((3-(4-Chlorophenyl)-4-oxo-3,4-dihydroquinazolin-2-yl)thio)acetyl)-N-phenylhydrazinecarboxamide] | 75.5 ± 4 | IC50 [8]: 12.9 ± 1 µM
20 | 14.2 ± 1.2 | Cc1ccc(-n2c(SCC(=O)NNC(=O)Nc3ccc(Cl)cc3)nc3ccccc3c2=O)cc1 [Compound 6, N-(4-Chlorophenyl)-2-(2-((4-oxo-3-(p-tolyl)-3,4-dihydroquinazolin-2-yl)thio)acetyl)hydrazinecarboxamide] | 66.2 ± 3.9 | 
21 | 11.5 ± 0.9 | COc1ccc(-n2c(SCC(=O)NNC(=O)Nc3ccc(F)cc3)nc3ccccc3c2=O)cc1 [Compound 21, N-(4-Fluorophenyl)-2-(2-((3-(4-methoxyphenyl)-4-oxo-3,4-dihydroquinazolin-2-yl)thio)acetyl)hydrazinecarboxamide] | 27.6 ± 1.9 | 
22 | 8.1 ± 0.6 | Cc1ccc(-n2c(SCC(=O)NNC(=O)NCc3ccccc3)nc3ccccc3c2=O)cc1 [Compound 11, N-Benzyl-2-(2-((4-oxo-3-(p-tolyl)-3,4-dihydroquinazolin-2-yl)thio)acetyl)hydrazinecarboxamide] | 54.1 ± 3 | IC50 [2]: 0.156 ± 0.007 µM; IC50 [5]: 0.117 ± 0.005 µM
23 | 5.17 ± 0.4 | COc1ccc(-n2c(SCC(=O)NNC(=O)Nc3ccccc3)nc3ccccc3c2=O)cc1 [Compound 20, 2-(2-((3-(4-Methoxyphenyl)-4-oxo-3,4-dihydroquinazolin-2-yl)thio)acetyl)-N-phenylhydrazinecarboxamide] | 42.9 ± 2.6 | fold decrease in binding affinity (EGFR and VEGFR-2) [7]: 9–10 fold; IC50 [2]: 0.474 ± 0.02 µM; IC50 [5]: 0.362 ± 0.014 µM; IC50 [6]: 4.42 to 6.39 µM
24 | 3.92 ± 0.2 | Cc1ccc(-n2c(SCC(=O)NNC(=O)Nc3ccccc3)nc3ccccc3c2=O)cc1 [Compound 4, 2-(2-((4-Oxo-3-(p-tolyl)-3,4-dihydroquinazolin-2-yl)thio)acetyl)-N-phenylhydrazinecarboxamide] | 45.6 ± 2.4 | Cell cycle distribution G2-M ([1]; at IC50 concentration, 24 h, control 19.54%): 8.65%; Cell cycle distribution S ([1]; at IC50 concentration, 24 h, control 36.53%): 36.18%; Cell cycle distribution G0–G1 ([1]; at IC50 concentration, 24 h, control 43.93%): 55.17%; cell cycle arrest phase ([1]; flow cytometry): G1 phase; IC50 [2]: 0.054 ± 0.002 µM; IC50 [5]: 0.049 ± 0.002 µM; IC50 [6]: 1.5 to 5.86 µM
